Each structure is given as a SMILES string. Where only a bound is given, the exact number is not on record here.

Series [1] has as its target Sphingosine 1-phosphate receptor 1 (Homo sapiens, UniProt P21453). Description: Agonist activity at human S1P1 receptor expressed in CHO cells assessed as induction of intracellular calcium level. It is filed as functional, cell-based. A digest of the protocol: (§1)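 Intracellular Ca²⁺ rise measured in CHO cells stably expressing human S1P₁ or S1P₃ receptor; EC₅₀ (nM) determined. Some values are the average of two assays.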

The target of series [2] is Sphingosine 1-phosphate receptor 3 (Homo sapiens, UniProt Q99500). Kind of series: Agonist activity at human S1P3 receptor expressed in CHO cells assessed as induction of intracellular calcium level. It is filed as functional, cell-based. A digest of the protocol: as §1
Chain of Sphingosine 1-phosphate receptor 3 (Q99500 whole entry): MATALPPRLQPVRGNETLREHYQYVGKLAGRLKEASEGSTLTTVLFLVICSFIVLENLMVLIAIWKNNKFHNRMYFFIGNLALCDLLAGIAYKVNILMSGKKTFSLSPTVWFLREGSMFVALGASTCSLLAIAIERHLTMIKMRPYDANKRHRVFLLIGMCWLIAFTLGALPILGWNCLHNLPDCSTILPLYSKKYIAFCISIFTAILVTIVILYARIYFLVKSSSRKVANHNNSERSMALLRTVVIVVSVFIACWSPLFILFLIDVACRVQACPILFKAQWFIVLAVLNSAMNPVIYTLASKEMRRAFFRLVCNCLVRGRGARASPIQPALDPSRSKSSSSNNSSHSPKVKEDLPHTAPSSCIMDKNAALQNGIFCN
For series [3], the system named is Mus musculus. Kind of series: Immunomodulatory activity in po dosed mouse assessed as reduction in peripheral lymphocyte count measured after 4 hrs. It is filed as functional. A digest of the protocol: (§2)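 Mice dosed orally over a dose titration; peripheral blood lymphocytes counted 4 h or 24 h after dosing. Each point is the mean % decrease versus vehicle controls (n = 5 per group, treated and control). ED₅₀ (mg/kg) derived from the titration.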

In series [4] the test system is Mus musculus. Description: Immunomodulatory activity in po dosed mouse assessed as reduction in peripheral lymphocyte count measured after 24 hrs. The format is functional. The method in brief: as §2
The nature of series [5]: Cmax in rat at 1 mg/kg, po. The following applies: in vivo. The format is ADME, organism-based. More on the design: dose 1 mg/kg, route oral.
The subject of the next series is Plasma. Description: Plasma concentration in rat at 1 mg/kg, po. It is filed as ADME, organism-based. More on the design: dose 1 mg/kg, route oral. The following applies: in vivo.
The nature of series [6]: Total clearance in rat at 1 mg/kg, iv. More on the design: dose 1 mg/kg, route intravenous. It is filed as ADME, organism-based. The settings on record: in vivo.
Series [7] in a line: Half life in rat at 1 mg/kg, iv. More on the design: dose 1 mg/kg, route intravenous. The following applies: in vivo. It is filed as ADME, organism-based.
A short description of series [8]: Half life in rat at 1 mg/kg, po. More on the design: dose 1 mg/kg, route oral. The format is ADME, organism-based. The following applies: in vivo.
A short description of series [9]: Volume of distribution at steady state in rat at 1 mg/kg, iv. More on the design: dose 1 mg/kg, route intravenous. The settings on record: in vivo, read-out: Vdss. The format is ADME, organism-based.
Series [10] in a line: Tmax in rat at 1 mg/kg, po. The format is ADME, organism-based. More on the design: dose 1 mg/kg, route oral. The following applies: in vivo.
Series [11] can be described thus: Oral bioavailability in rat at 1 mg/kg measured up to 24 hrs. The format is ADME, organism-based. The following applies: in vivo.
Series [12] is described as follows: AUC (0 to infinity) in rat at 1 mg/kg, iv measured up to 24 hrs. The format is ADME, organism-based. More on the design: time infinity, dose 1 mg/kg, route intravenous. The following applies: plasma.
The nature of series [13]: AUC (0 to infinity) in rat at 1 mg/kg, po measured up to 24 hrs. The format is ADME, organism-based. More on the design: time infinity, dose 1 mg/kg, route oral. The settings on record: plasma.
Series [14] is described as follows: AUC (0 to infinity) in rat at 1 mg/kg, iv. The following applies: plasma. It is filed as ADME, organism-based. More on the design: time infinity, dose 1 mg/kg, route intravenous.
The nature of series [15]: AUC (0 to infinity) in rat at 1 mg/kg, po. It is filed as ADME, organism-based. The settings on record: plasma. More on the design: time infinity, dose 1 mg/kg, route oral.
A short description of series [16]: Oral bioavailability in rat at 1 mg/kg. It is filed as ADME, organism-based. The following applies: in vivo.
The next series relates to CHO. Kind of series: Selectivity ratio of EC50 for human S1P3 receptor expressed in CHO cells to EC50 for S1P1 receptor expressed in CHO cells. The format is cell-based. The method in brief: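 Ratio of EC₅₀ values from intracellular Ca²⁺ stimulation assays in CHO cells stably expressing human S1P₃ versus human S1P₁.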

Chain of Sphingosine 1-phosphate receptor 1 (P21453 whole entry): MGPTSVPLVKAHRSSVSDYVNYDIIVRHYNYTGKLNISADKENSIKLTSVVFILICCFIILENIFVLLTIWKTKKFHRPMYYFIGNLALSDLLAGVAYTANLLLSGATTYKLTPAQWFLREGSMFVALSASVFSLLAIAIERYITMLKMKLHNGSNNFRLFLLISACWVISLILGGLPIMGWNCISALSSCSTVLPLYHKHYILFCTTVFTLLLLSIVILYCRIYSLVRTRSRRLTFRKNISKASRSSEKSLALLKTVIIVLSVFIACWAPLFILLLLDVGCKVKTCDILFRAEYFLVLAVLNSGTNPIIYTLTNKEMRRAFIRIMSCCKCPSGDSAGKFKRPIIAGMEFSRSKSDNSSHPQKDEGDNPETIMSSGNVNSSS

For the compound `CC1=C(CN2CC(C(=O)O)C2)CCc2cc(OCC(C)Cc3ccccc3)ccc21.Cl` (racemic), the EC50 in series [1] is 0.66 nM; in [2] it was 20.8 µM. Also, in the series with Mus musculus [3], the median effective dose (ED50) worked out at 0.19 mg/kg.

For `CC1=C(CN2CC(C(=O)O)C2)CCc2cc(OC[C@H](C)Cc3ccc(F)cc3)ccc21.Cl`, the half-maximal effective concentration (EC50) in series [1] is 0.85 nM; in [2], 11 µM. In addition, in the series with Mus musculus [4], the ED50 was determined as 0.55 mg/kg.

Regarding `CC1=C(CN2CC(C(=O)O)C2)CCc2cc(OC[C@@H](C)Cc3ccc(F)cc3)ccc21.Cl`, the EC50 is 0.37 nM in series [1] and 9.45 µM in series [2]. For the same compound, the ED50 in the series with Mus musculus [4] was 0.22 mg/kg. The peak level in [5] (Cmax) was 103 ng/mL. This compound registered a Cp in the series on Plasma of 69 ng/mL. In series [6], this compound came in with a clearance of 4 mL/min/kg. Besides, the half-life is 1140 min in [7] and 3420 min in series [8]. Further, the Vd in series [9] was found to be 5.7 L/kg. Moreover, in series [10], the Tmax came to 4.7 h. Besides, the bioavailability in [11] came out at 75%. The AUC(0-inf) in [12] was determined as 2600 ng·h/mL; in series [13], 2000 ng·h/mL.

As for `CC1=C(CN2CC(C(=O)O)C2)CCc2cc(OC[C@H](Cc3ccc(F)cc3)C(C)C)ccc21.Cl`, the EC50 in series [1] was 4.5 nM; in series [2], above 30 µM. In the series with Mus musculus [4], the ED50 stood at 0.68 mg/kg.

Take `CC1=C(CN2CC(C(=O)O)C2)CCc2cc(OCCCc3ccccc3)ccc21.Cl`: the results for the EC50 in [1] and in [2] were 3 nM and 5 µM, respectively. Also, the ED50 in the series with Mus musculus [3] was 0.4 mg/kg.

Regarding `CC1=C(CN2CC(C(=O)O)C2)CCc2cc(OCCCc3cccc(F)c3)ccc21.Cl`, the EC50 in series [1] was found to be 4 nM; in [2] it was 3.9 µM. The median effective dose (ED50) in the series with Mus musculus [3] is 0.15 mg/kg; in the series on Mus musculus [4] it was 0.69 mg/kg.

For `CC1=C(CN2CC(C(=O)O)C2)CCc2cc(OCCCc3ccccc3F)ccc21.Cl`, the results for the EC50 in series [1] and in series [2] were 2.7 nM and 2.9 µM, respectively. Further, the ED50 with Mus musculus [3] was 0.13 mg/kg; in the series with Mus musculus [4], 0.75 mg/kg.

In the case of `CC1=C(CN2CC(C(=O)O)C2)CCc2cc(OCC(C)(C)Cc3ccccc3)ccc21`, the EC50 is 20 nM in series [1] and above 30 µM in series [2].

As for `CC1=C(CN2CC(C(=O)O)C2)CCc2cc(OC(C)CCc3ccccc3)ccc21` (stereo unspecified), the EC50 in [1] was 20 nM; in [2], 14 µM.

Turning to `CC1=C(CN2CC(C(=O)O)C2)CCc2cc(OCCC(C)c3ccccc3)ccc21.Cl` (racemic), the EC50 in series [1] came to 0.6 nM; in series [2], 22 µM. Besides, the ED50 in the series on Mus musculus [3] is above 0.3 mg/kg.

In the case of `CC1=C(CN2CC(C(=O)O)C2)CCc2cc(OCCCc3ccc(F)cc3)ccc21.Cl`, the EC50 was 0.84 nM in series [1] and 3.2 µM in series [2]. Besides, the ED50 was found to be 0.055 mg/kg in the series with Mus musculus [3] and 0.25 mg/kg in the series on Mus musculus [4]. Moreover, the AUC(0-inf) was found to be 5400 ng·h/mL in series [14] and 5700 ng·h/mL in [15]. In series [5], this compound gave a Cmax of 159 ng/mL. The same compound had a Cp with Plasma of 88 ng/mL. The clearance in series [6] was determined as 3.2 mL/min/kg. Moreover, the half-life in series [7] is 1260 min; in series [8] it was 1440 min. Moreover, the Vd in [9] was 5.3 L/kg. The bioavailability in [16] came out at 106%. Further, the Tmax in series [10] was found to be 4.7 h.

Take `CC1=C(CN2CC(C(=O)O)C2)CCc2cc(OC[C@@H](C)Cc3ccc(Cl)cc3)ccc21.Cl`: the EC50 in [1] amounted to 0.55 nM; in series [2], 8.2 µM. In addition, the ED50 in the series with Mus musculus [4] turned out to be 0.095 mg/kg. Further, the Ratio EC50 with CHO is 15000. The AUC(0-inf) in [14] worked out at 9000 ng·h/mL; in series [15], 5500 ng·h/mL. In series [5], this compound had a Cmax of 184 ng/mL. The Cp with Plasma came to 87 ng/mL. Further, in series [6], the clearance worked out at 2 mL/min/kg. The values for the half-life in [7] and in series [8] were 1620 min and 1200 min, respectively. Also, the Vd in series [9] was 3.9 L/kg. Also, the bioavailability in [16] was found to be 62%. For the same compound, the Tmax in series [10] is 4.7 h.

Consider `CC[C@H](COc1ccc2c(c1)CCC(CN1CC(C(=O)O)C1)=C2C)Cc1ccc(F)cc1.Cl`, for which the figures for the EC50 in series [1] and in series [2] were 1.1 nM and 29.3 µM, respectively. Also, the ED50 with Mus musculus [4] is 0.77 mg/kg.

On to `CC1=C(CN2CC(C(=O)O)C2)CCc2cc(OCCCCc3ccccc3)ccc21`, for which the AUC(0-inf) in series [15] stood at 3800 ng·h/mL. Moreover, in the series on Plasma, the Cp came to 53 ng/mL. The compound further had a half-life in series [8] of 1020 min. Further, the bioavailability in series [16] is 85%. The Tmax in series [10] was found to be 4.7 h.

These data come from ChEMBL document CHEMBL1932994, “Structure-activity relationship studies of S1P agonists with a dihydronaphthalene scaffold” (Bioorg Med Chem Lett, 2012).
